Results as given in ChEMBL document CHEMBL1148197, “Three new manzamine alkaloids from a common Indonesian sponge and their activity against infectious and tropical parasitic diseases” (J Nat Prod, 2004).
In brackets after ≈: the same amount, converted by molar mass. Activity calls are given as the source filed them. The calls are words filed in the database; no cut-off is given here.

Columns and labels:
[1] = system: Cryptococcus neoformans; experiment: […] activity against Cryptococcus neoformans; assay type: functional, organism-based
[2] = system: Staphylococcus aureus; experiment: Antibacterial activity against methicillin-resistant Staphylococcus aureus; assay type: functional, organism-based
[3] = system: Staphylococcus aureus; experiment: Antimicrobial activity against Staphylococcus aureus; assay type: functional, organism-based
[4] = system: Vero; experiment: Cytotoxicity against african green monkey Vero cells at 4.7 ug/mL; assay type: cell-based; settings: chlorocebus sabaeus
[5] = system: Mycobacterium intracellulare; experiment: Antibacterial activity against Mycobacterium intracellular; assay type: functional, organism-based
[6] = system: Human immunodeficiency virus 1; experiment: Antiviral activity against HIV1 infected in human PBMCs; assay type: functional, organism-based
[7] = system: Mycobacterium tuberculosis; experiment: Antitubercular activity against Mycobacterium tuberculosis H37Rv; assay type: functional
[8] = system: Leishmania donovani; experiment: Antileishmanial activity against Leishmania donovani; assay type: functional, organism-based
[9] = system: Vero; experiment: Cytotoxicity against african green monkey Vero cells; assay type: cell-based; settings: chlorocebus sabaeus
Summary of the method: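 Vero (African green monkey kidney) cell cytotoxicity, reported in µg/mL. Compounds without cytotoxicity were scored at a tested concentration of 4.7 µg/mL.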

[10] = system: Plasmodium falciparum; experiment: Antimalarial activity against Plasmodium falciparum D6; assay type: functional, organism-based
[11] = system: Plasmodium falciparum; experiment: Antimalarial activity against chloroquine-resistant Plasmodium falciparum W2; assay type: functional, organism-based
[12] = system: Leishmania donovani; experiment: Antileishmanial activity against Leishmania donovani at 5 ug/mL; assay type: functional, organism-based
[13] = system: Plasmodium falciparum; experiment: Antimalarial activity against chloroquine-resistant Plasmodium falciparum W2 at 5 ug/mL; assay type: functional, organism-based
[14] = system: Plasmodium falciparum; experiment: Antimalarial activity against Plasmodium falciparum D6 at 5 ug/mL; assay type: functional, organism-based

Compound | Activity [1] | Activity [2] | Activity [3] | Activity [4] | MIC [7] [µg/mL] | IC90 [8] [µg/mL] | IC50 [5] [µg/mL] | EC50 [6] [µM] | other results
[O-][N+]1=C(C2=C[C@@]3(O)CC/C=C\CCCCN4CC[C@@H]2[C@]2(CC5/C=C\CCCCN5[C@H]23)C4)c2[nH]c3ccccc3c2CC1 (stereo partly specified) | inactive | inactive | inactive | Non-toxic |  |  |  |  | Activity [5]: inactive; Activity [6]: inactive
[O-][n+]1ccc2c([nH]c3ccccc32)c1C1=C[C@@]2(O)CC/C=C\CCCCN3CC[C@@H]1[C@]1(C[C@@H]4/C=C\CCCCN4[C@H]12)C3 |  |  |  |  | 3.9 (≈ 6.91 µM) | 3.8 (≈ 6.73 µM) | 0.2 (≈ 0.354 µM) |  | IC50 [8]: 1.1 µg/mL (≈ 1.95 µM); Activity [9]: 4.2 µg/mL; IC50 [1]: 1 µg/mL (≈ 1.77 µM); IC50 [2]: 0.4 µg/mL (≈ 0.708 µM); IC50 [3]: 0.5 µg/mL (≈ 0.885 µM); IC50 [10]: 0.011 µg/mL (≈ 0.0195 µM); IC50 [11]: 0.013 µg/mL (≈ 0.023 µM)
O=C1CCCN2[C@@H]3[C@@]45CN6CCCC/C=C\CC[C@@]3(C=C(c3nccc7c3[nH]c3ccccc37)[C@@H]4CC6)O[C@]2(CC1)C5 | inactive | inactive | inactive | Non-toxic |  |  |  |  | Activity [12]: inactive; IC50 [10]: 1.6 µg/mL (≈ 2.84 µM); IC50 [11]: 3.7 µg/mL (≈ 6.57 µM); Activity [13]: inactive; Activity [14]: inactive; Activity [5]: inactive
O=C1CCCN2[C@@H](CC1)C[C@]13CN4CCCC/C=C\CC[C@](O)(C=C(c5nccc6c5[nH]c5ccc(O)cc56)[C@@H]1CC4)[C@H]23 |  |  |  |  |  |  |  |  | Activity [9]: 4.3 µg/mL
Oc1cccc2c1[nH]c1c(C3=C[C@@]4(O)CC/C=C\CCCCN5CC[C@@H]3[C@]3(CC6/C=C\CCCCN6[C@H]34)C5)nccc12 (stereo partly specified) |  |  |  |  |  | 11 (≈ 19.5 µM) |  | 0.59 | Activity [9]: 1.1 µg/mL
O[C@]12C=C(c3nccc4c3[nH]c3ccccc34)C3CCN(CCCC/C=C\CC1)C[C@@]31C[C@]34CC[C@H](CCCN3[C@H]12)O4 (stereo partly specified) [6-Deoxymanzamine X] |  |  |  |  | 1.8 (≈ 3.19 µM) |  | 6.25 (≈ 11.1 µM) |  | Activity [9]: 4.7 µg/mL; IC50 [1]: 2 µg/mL (≈ 3.54 µM); IC50 [2]: 1.5 µg/mL (≈ 2.66 µM); IC50 [3]: 1.5 µg/mL (≈ 2.66 µM)
C[C@@H]1[C@H](O)[C@@H](C)/C=C/C=C/C=C/C=C/C=C/C=C/C=C/[C@H](O[C@@H]2O[C@H](C)[C@@H](O)[C@H](N)[C@@H]2O)C[C@@H]2O[C@](O)(C[C@@H](O)C[C@@H](O)[C@H](O)CC[C@@H](O)C[C@@H](O)CC(=O)O[C@H]1C)C[C@H](O)[C@H]2C(=O)O [AMPHOTERICIN B] |  |  |  |  |  | 0.15 (≈ 0.162 µM) |  |  | 
O=CC1=C[C@@]2(O)CC/C=C\CCCCN3CC[C@@H]1[C@]1(C[C@@H]4/C=C\CCCCN4[C@H]12)C3 [IRCINAL] | inactive | inactive | inactive | Non-toxic | 30.2 (≈ 73.6 µM) | 8.5 (≈ 20.7 µM) | 50 (≈ 122 µM) | 6.8 | IC50 [8]: 4.6 µg/mL (≈ 11.2 µM); Activity [13]: inactive; Activity [14]: inactive
OC1=C[C@@]2(O)CC/C=C\CCCCN3CC[C@@H]1[C@]1(C[C@@H]4/C=C\CCCCN4[C@H]12)C3 [IRCINOL A] | inactive |  | inactive | Non-toxic | 1.9 (≈ 4.77 µM) | 0.7 (≈ 1.76 µM) | 50 (≈ 125 µM) | 4.3 | IC50 [2]: 30 µg/mL (≈ 75.3 µM); IC50 [10]: 2.4 µg/mL (≈ 6.02 µM); IC50 [11]: 3.1 µg/mL (≈ 7.78 µM)
O[C@]12C=C(c3nccc4c3[nH]c3ccccc34)[C@@H]3CCN(CCCC/C=C\CC1)C[C@@]31C[C@@H]3/C=C\CCCCN3[C@H]12 [MANZAMINE A] |  |  |  |  |  | 1.8 (≈ 3.28 µM) |  | 4.2 | Activity [9]: 1.2 µg/mL
O=C1CCCN2[C@@H](CC1)C[C@]13CN4CCCC/C=C\CC[C@](O)(C=C(c5nccc6c5[nH]c5ccccc56)C1CC4)[C@H]23 (stereo partly specified) [MANZAMINE E] | inactive | inactive | inactive | Non-toxic |  | 6.8 (≈ 12 µM) |  | 13.1 | 
O=C1CCCN2[C@@H](CC1)C[C@]13CN4CCCC/C=C\CC[C@](O)(C=C(c5nccc6c5[nH]c5c(O)cccc56)C1CC4)[C@H]23 (stereo partly specified) [MANZAMINE F] |  | inactive | inactive | Non-toxic |  | 7 (≈ 12.1 µM) |  | 7.3 | 
O[C@]12C=C(c3nccc4c3[nH]c3ccccc34)[C@@H]3CCN(CCCC/C=C\CC1)C[C@@]31CC/C=C\CCCCN[C@H]12 [MANZAMINE J] | inactive | inactive | inactive | Non-toxic | 1.7 (≈ 3.09 µM) | 45 (≈ 81.7 µM) | 15 (≈ 27.2 µM) |  | IC50 [8]: 25 µg/mL (≈ 45.4 µM); IC50 [10]: 1.3 µg/mL (≈ 2.36 µM); IC50 [11]: 0.75 µg/mL (≈ 1.36 µM)
Oc1ccc2[nH]c3c(C4=C[C@@]5(O)CC/C=C\CCCCN6CC[C@@H]4[C@@]4(C6)C[C@@]67CC[C@@H](CCCN6[C@H]45)O7)nccc3c2c1 [MANZAMINE X] |  |  |  | Non-toxic |  |  | 1.5 (≈ 2.58 µM) | 2.3 | IC50 [1]: 3 µg/mL (≈ 5.17 µM); IC50 [2]: 0.75 µg/mL (≈ 1.29 µM); IC50 [3]: 1 µg/mL (≈ 1.72 µM)
O[C@@H]1CCCN2CC[C@@H]1O[C@@]13CC[C@@H](OC[C@]45CN6CCCC/C=C\CC[C@](O)(C=C(c7nccc8c7[nH]c7ccccc78)[C@@H]4CC6)[C@H]25)[C@@H](O)CCN1[C@@H]1[C@]2(CN4CCCC/C=C\CC[C@]1(O)C=C(c1nccc5c1[nH]c1ccccc15)[C@@H]2CC4)C3 [NEO-KAULUAMINE] |  | inactive | inactive | Non-toxic | 2 (≈ 1.72 µM) | 8.2 (≈ 7.05 µM) | 3 (≈ 2.58 µM) | 2.3 | IC50 [8]: 4.2 µg/mL (≈ 3.61 µM); IC50 [1]: 3 µg/mL (≈ 2.58 µM); IC50 [10]: 1.7 µg/mL (≈ 1.46 µM); IC50 [11]: 2.8 µg/mL (≈ 2.41 µM)
N=C(N)c1ccc(OCCCCCOc2ccc(C(=N)N)cc2)cc1 [PENTAMIDINE] |  |  |  |  |  | 10 (≈ 29.4 µM) |  |  | 
CO[C@H]1/C=C/O[C@@]2(C)Oc3c(C)c(O)c4c(O)c(c(/C=N/N5CCN(C)CC5)c(O)c4c3C2=O)NC(=O)/C(C)=C\C=C\[C@H](C)[C@H](O)[C@@H](C)[C@@H](O)[C@@H](C)[C@H](OC(C)=O)[C@@H]1C [RIFAMPIN] |  |  |  |  | 0.5 (≈ 0.608 µM) |  |  |  | 
